Data from ChEMBL document CHEMBL2203231, “Nitric oxide donor doxorubicins accumulate into Doxorubicin-resistant human colon cancer cells inducing cytotoxicity” (ACS Med Chem Lett, 2011).
One block for each compound: values may come before it. Calls of active or inactive are those of the source. No cut-off for these calls is given here.

Legend:
[1] = molecular target: T1, ATP-binding cassette sub-family C member 3 (Homo sapiens, UniProt O15438); test: Inhibition of MRP3-mediated drug resistance in doxorubicin-resistant human HT-29 cells assessed as increase in extracellular LDH level at 5 uM after 24 hrs by spectrofluorometric analysis; assay type: cell-based; settings: ht-29, 24 h
Method in brief: (§1)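 HT29-dx cells were incubated for 24 h with 5 μM compound, alone or with 100 μM PTIO or 10 μL/mL packed red blood cells as NO scavengers. Readouts were intracellular drug content, extracellular LDH activity and nitrite in the culture supernatant. Measured in duplicate, n = 3.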

[2] = molecular target: T1, ATP-binding cassette sub-family C member 3; test: Inhibition of MRP3-mediated drug resistance in doxorubicin-resistant human HT-29 cells assessed as increase in extracellular LDH level at 5 uM after 24 hrs by spectrofluorometric analysis in presence of nitric oxide scavenger PTIO and RBCs; assay type: cell-based; settings: ht-29, 24 h; method in brief: as §1
HT-29 [3] = test: Induction of nitrite production in doxorubicin-resistant human HT-29 cells after 24 hrs by Griess method; assay type: functional, cell-based
Method in brief: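 HT29-dx cell monolayers were incubated for 24 h with 0.5, 1, 2.5, 5 or 25 μM compound. Nitrite in the culture medium was quantified by the Griess reaction. Data are means ± SD (n = 3) versus untreated cells.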

HT-29 [4] = test: Induction of nitrite production in doxorubicin-resistant human HT-29 cells at 5 uM by Griess method; assay type: functional, cell-based; settings: TDE = time-dependent effect; method in brief: as §1
[5] = molecular target: T1, ATP-binding cassette sub-family C member 3; test: Inhibition of MRP3-mediated drug resistance in doxorubicin-resistant human HT-29 cells assessed as increase in doxorubicin accumulation at 5 uM after 24 hrs by spectrofluorometric analysis in presence of nitric oxide scavenger PTIO and RBCs; assay type: cell-based; settings: ht-29, 24 h; method in brief: as §1
[6] = molecular target: T1, ATP-binding cassette sub-family C member 3; test: Inhibition of MRP3-mediated drug resistance in doxorubicin-resistant human HT-29 cells assessed as increase in doxorubicin accumulation after 24 hrs by spectrofluorometric analysis; assay type: cell-based; settings: ht-29, 24 h
HT-29 [7] = test: Inhibition of P-gp in doxorubicin-resistant human HT-29 cells assessed as nitration of tyrosine residues at 5 uM after 24 hrs by Western blot analysis; assay type: cell-based
Method in brief: (§2)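 HT29-dx cells were treated for 24 h with 5 μM compound and lysed. Whole lysate was immunoprecipitated with a polyclonal anti-nitrotyrosine antibody, then Western blotted with anti-P-gp or anti-MRP3 antibody. Total transporter levels were checked before immunoprecipitation, with GAPDH as loading control. Representative of three experiments.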

[8] = molecular target: T1, ATP-binding cassette sub-family C member 3; test: Inhibition of MRP3-mediated drug resistance in doxorubicin-resistant human HT-29 cells assessed as increase in doxorubicin accumulation at 5 uM by spectrofluorometric analysis; assay type: cell-based; settings: ht-29, 5 µM, TDE = time-dependent effect
[9] = molecular target: T1, ATP-binding cassette sub-family C member 3; test: Inhibition of MRP3 in doxorubicin-resistant human HT-29 cells assessed as nitration of tyrosine residues at 5 uM after 24 hrs by Western blot analysis; assay type: cell-based; settings: ht-29, 24 h; method in brief: as §2
[10] = molecular target: T1, ATP-binding cassette sub-family C member 3; test: Inhibition of MRP3-mediated drug resistance in doxorubicin-resistant human HT-29 cells assessed as increase in doxorubicin accumulation at 5 umol/L incubated for 24 hrs followed by compound wash out measured 24 hrs post doxorubicin administration by spectrofluorometric analysis; assay type: cell-based; settings: ht-29, 24 h, 5 µM
[11] = molecular target: ATP-dependent translocase ABCB1 (Homo sapiens, UniProt P08183); test: Inhibition of P-gp in doxorubicin-resistant human HT-29 cells at 5 umol/L incubated for 24 hrs followed by compound wash out measured after 20 mins by Rhodamine 123 staining-based flow cytometry; assay type: cell-based; settings: ht-29, 24 h, 5 µM
[12] = molecular target: T1, ATP-binding cassette sub-family C member 3; test: Inhibition of MRP3-mediated drug resistance in doxorubicin-resistant human HT-29 cells assessed as increase in doxorubicin accumulation at 5 umol/L co-administered with doxorubicin after 24 hrs by spectrofluorometric analysis; assay type: cell-based; settings: ht-29, 24 h, 5 µM
[13] = molecular target: T1, ATP-binding cassette sub-family C member 3; test: Inhibition of MRP3-mediated drug resistance in doxorubicin-resistant human HT-29 cells assessed as increase in drug accumulation at 5 uM after 1 to 24 hrs by spectrofluorometric analysis; assay type: cell-based; settings: ht-29, 5 µM
Method in brief: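 Time course in HT29-dx cells with 5 μM drug over 1–24 h. Intracellular content was read by spectrofluorimetry of cell lysates.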

HT-29 [14] = test: Induction of nitrite production in doxorubicin-resistant human HT-29 cells at 5 uM after 1 to 24 hrs by Griess method; assay type: functional, cell-based
Method in brief: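 In a time-course run, HT29-dx cells were exposed to 5 μM compound. Nitrite in the medium was measured by the Griess reaction at times between 1 and 24 h.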

[15] = molecular target: T1, ATP-binding cassette sub-family C member 3; test: Inhibition of MRP3-mediated drug resistance in doxorubicin-resistant human HT-29 cells assessed as increase in drug accumulation at 0.5 to 5 uM after 24 hrs by spectrofluorometric analysis; assay type: cell-based; settings: ht-29, 24 h
Method in brief: (§3)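 HT29-dx cells in RPMI 1640 were incubated for 24 h with 0.5, 1, 2.5, 5 or 25 μM drug, then lysed. Intracellular drug was measured spectrofluorimetrically (excitation 475 nm, emission 553 nm). Data are means ± SD (n = 3) versus untreated cells.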

[16] = molecular target: T1, ATP-binding cassette sub-family C member 3; test: Inhibition of MRP3-mediated drug resistance in doxorubicin-resistant human HT-29 cells assessed as increase in drug accumulation at 25 uM after 24 hrs by spectrofluorometric analysis; assay type: cell-based; settings: ht-29, 24 h; method in brief: as §3

T1 sequence (O15438 whole entry): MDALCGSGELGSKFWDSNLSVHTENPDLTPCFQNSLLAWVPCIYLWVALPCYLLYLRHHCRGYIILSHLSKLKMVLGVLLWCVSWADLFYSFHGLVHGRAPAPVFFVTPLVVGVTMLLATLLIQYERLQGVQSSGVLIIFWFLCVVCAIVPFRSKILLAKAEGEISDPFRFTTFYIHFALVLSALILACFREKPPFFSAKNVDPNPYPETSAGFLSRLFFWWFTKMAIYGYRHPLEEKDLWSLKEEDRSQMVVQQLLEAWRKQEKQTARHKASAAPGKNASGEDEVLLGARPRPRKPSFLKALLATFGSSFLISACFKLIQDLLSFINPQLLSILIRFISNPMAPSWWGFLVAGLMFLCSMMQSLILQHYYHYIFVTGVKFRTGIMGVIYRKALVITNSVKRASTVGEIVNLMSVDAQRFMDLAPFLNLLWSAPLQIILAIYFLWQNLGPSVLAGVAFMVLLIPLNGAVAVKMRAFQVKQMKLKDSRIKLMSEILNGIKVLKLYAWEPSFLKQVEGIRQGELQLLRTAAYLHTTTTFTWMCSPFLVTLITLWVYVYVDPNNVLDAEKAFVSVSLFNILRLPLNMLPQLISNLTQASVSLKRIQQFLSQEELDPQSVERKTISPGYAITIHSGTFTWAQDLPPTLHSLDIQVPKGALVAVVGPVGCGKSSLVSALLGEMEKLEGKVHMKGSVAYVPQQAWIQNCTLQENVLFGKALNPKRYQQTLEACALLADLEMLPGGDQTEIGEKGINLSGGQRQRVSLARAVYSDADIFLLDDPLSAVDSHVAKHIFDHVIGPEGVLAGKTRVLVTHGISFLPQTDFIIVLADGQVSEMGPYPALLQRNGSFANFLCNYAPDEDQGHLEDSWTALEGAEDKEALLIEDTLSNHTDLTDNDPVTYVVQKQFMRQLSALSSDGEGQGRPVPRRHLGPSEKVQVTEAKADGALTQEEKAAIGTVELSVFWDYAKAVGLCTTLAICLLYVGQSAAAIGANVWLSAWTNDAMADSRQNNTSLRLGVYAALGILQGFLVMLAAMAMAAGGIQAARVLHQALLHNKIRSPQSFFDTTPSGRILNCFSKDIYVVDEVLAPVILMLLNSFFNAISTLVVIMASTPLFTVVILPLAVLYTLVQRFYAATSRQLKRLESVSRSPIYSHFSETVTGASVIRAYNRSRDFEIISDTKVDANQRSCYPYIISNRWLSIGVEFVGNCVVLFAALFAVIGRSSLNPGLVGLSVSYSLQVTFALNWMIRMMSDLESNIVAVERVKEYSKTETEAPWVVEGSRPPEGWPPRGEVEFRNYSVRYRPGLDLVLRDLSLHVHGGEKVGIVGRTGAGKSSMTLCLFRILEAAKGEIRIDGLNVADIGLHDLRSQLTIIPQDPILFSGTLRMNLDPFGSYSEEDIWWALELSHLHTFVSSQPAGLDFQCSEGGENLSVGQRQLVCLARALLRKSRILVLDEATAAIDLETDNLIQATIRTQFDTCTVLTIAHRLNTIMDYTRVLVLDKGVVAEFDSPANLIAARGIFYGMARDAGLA
ATP-dependent translocase ABCB1, sequence (P08183 whole entry): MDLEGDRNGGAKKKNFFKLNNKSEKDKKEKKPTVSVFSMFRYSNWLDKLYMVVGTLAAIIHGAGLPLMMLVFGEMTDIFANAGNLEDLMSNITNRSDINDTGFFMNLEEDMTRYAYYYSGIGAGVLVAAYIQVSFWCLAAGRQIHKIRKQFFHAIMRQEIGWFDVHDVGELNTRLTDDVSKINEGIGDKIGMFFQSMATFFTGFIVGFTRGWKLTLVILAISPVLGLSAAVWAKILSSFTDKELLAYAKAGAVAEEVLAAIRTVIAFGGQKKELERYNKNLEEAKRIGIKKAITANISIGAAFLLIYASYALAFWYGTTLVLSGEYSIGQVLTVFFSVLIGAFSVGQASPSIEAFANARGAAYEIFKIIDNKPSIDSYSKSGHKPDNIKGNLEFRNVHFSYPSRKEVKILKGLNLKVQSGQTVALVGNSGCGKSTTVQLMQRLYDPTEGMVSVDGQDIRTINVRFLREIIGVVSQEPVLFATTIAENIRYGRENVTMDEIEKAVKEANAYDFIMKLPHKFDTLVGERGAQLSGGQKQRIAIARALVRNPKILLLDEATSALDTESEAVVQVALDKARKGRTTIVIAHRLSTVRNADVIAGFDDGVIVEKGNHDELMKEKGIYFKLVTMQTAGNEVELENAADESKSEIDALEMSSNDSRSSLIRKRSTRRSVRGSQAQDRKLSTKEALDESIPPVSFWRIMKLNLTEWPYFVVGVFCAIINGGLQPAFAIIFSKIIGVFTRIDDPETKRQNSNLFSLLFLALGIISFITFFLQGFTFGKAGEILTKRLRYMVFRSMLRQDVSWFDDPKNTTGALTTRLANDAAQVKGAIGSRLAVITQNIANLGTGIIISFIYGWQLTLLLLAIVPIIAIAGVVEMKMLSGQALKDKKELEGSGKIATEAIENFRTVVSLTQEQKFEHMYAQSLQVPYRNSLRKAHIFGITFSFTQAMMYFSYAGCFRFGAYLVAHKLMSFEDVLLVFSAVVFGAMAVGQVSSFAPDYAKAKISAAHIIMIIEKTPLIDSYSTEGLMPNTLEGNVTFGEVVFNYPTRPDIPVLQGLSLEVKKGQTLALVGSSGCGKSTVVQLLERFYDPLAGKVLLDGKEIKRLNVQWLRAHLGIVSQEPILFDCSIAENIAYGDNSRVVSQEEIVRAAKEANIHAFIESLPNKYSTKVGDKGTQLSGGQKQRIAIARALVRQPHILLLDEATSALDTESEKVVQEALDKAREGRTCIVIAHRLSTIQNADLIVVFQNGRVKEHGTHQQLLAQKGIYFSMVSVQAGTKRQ

SMILES: COC(=O)c1ccc(CC(CO[N+](=O)[O-])O[N+](=O)[O-])cc1 (stereo not drawn)
inhibition (INH) [1]: Not Active

SMILES: COc1cccc2c1C(=O)c1c(O)c3c(c(O)c1C2=O)C[C@@](O)(C(=O)COC(=O)c1ccc(CC(CO[N+](=O)[O-])O[N+](=O)[O-])cc1)C[C@@H]3O[C@H]1C[C@H](N)[C@H](O)[C@H](C)O1.Cl (stereo partly drawn)
inhibition (INH) [2]: Not Active
Activity (HT-29 [3]): Dose-dependent effect
Activity (HT-29 [4]): tde
inhibition (INH) [5]: Not Active
inhibition (INH) [6]: Dose-dependent effect
inhibition (HT-29 [7]): inactive
inhibition (INH) [1]: Active
inhibition (INH) [8]: tde
inhibition (INH) [9]: Active

SMILES: COc1cccc2c1C(=O)c1c(O)c3c(c(O)c1C2=O)C[C@@](O)(C(=O)CO)C[C@@H]3O[C@H]1C[C@H](N)[C@H](O)[C@H](C)O1 [DOXORUBICIN]
inhibition (INH) [13]: Not Active
Activity (HT-29 [14]): inactive
inhibition (INH) [15]: Not Active
inhibition (INH) [16]: Active
inhibition (INH) [9]: Not Active

SMILES: O=C(O)c1ccc(CC(CO[N+](=O)[O-])O[N+](=O)[O-])cc1 (stereo not drawn)
inhibition (INH) [1]: Not Active

SMILES: COc1cccc2c1C(=O)c1c(O)c3c(c(O)c1C2=O)C[C@@](O)(C(=O)COC(=O)CCOc1no[n+]([O-])c1S(=O)(=O)c1ccccc1)C[C@@H]3O[C@H]1C[C@H](N)[C@H](O)[C@H](C)O1.Cl
inhibition (INH) [2]: Not Active
Activity (HT-29 [3]): Dose-dependent effect
Activity (HT-29 [4]): tde
inhibition (INH) [5]: Not Active
inhibition (INH) [6]: Dose-dependent effect
inhibition (HT-29 [7]): inactive
inhibition (INH) [1]: Active
inhibition (INH) [8]: tde
inhibition (INH) [9]: Active

More lines, now with the values ahead:

inhibition (INH) [10]: Active
inhibition (INH) [11]: Not Active
inhibition (INH) [1]: Not Active
inhibition (INH) [12]: Active
SMILES: O=C(O)CCOc1no[n+]([O-])c1S(=O)(=O)c1ccccc1

inhibition (INH) [10]: Active
inhibition (INH) [11]: Not Active
inhibition (INH) [1]: Not Active
inhibition (INH) [12]: Active
SMILES: COC(=O)CCOc1no[n+]([O-])c1S(=O)(=O)c1ccccc1
